CAL PDZ FP-1: CAL PDZ peptide-binding inhibitors, primary screen, biochemical, fluorescence polarization, Cer-tagged CAL PDZ, HTS; actives 0.02% (n = 330,000); AID 504414, 2011; inhibition, % at 20 µM; purified CAL PDZ, TMR-peptide fluorescence polarization, 1 h;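 active = highest replicate inhibition of at least 40%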;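 also: plate controls were DMSO neutral control wells for no effect and unlabeled competitor peptide control wells for full effect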
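System: purified tagged CAL PDZ domain construct (CerCALP). Schedule: 1 h incubation at room temperature before polarization reading. Medium: 25 mM sodium phosphate pH 7.4, 150 mM NaCl, TCEP, IgG, Thesit. Read-out: percent inhibition from loss of millipolarization. Measured by: FP readout, S and P plane fluorescence. Probe or stimulus: fluorescent TMR peptide probe.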
CAL PDZ FP-2: untagged CAL PDZ binding inhibitors, primary screen, biochemical, fluorescence polarization, HTS; Golgi-associated PDZ and coiled-coil motif-containing protein (Homo sapiens), Q9HD26; purified CAL PDZ, TMR-peptide fluorescence polarization, 1 h; inhibition, % at 24.9 µM; actives 0.92% (n = 300,000);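 active = mean inhibition of at least 30% with at least half of replicates also reaching 30%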;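 also: 0% = DMSO neutral control and 100% = excess unlabeled competitor peptide PRC23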
Statin myotox sup: suppressors of statin myotoxicity in C2C12 myotubes, primary screen, cell-based, single point, plate reader | rescue of ATP level, % at 7.49 µM | actives 0.78% (n = 330,000) | C2C12 myotubes + simvastatin, ATP luminescence, 48 h; scaled: DMSO 0, geranylgeraniol control 100;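 active = mean ATP rescue above about 67%, or every replicate alone reaching that limit, limit read from the data, passing the limit was not always enough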;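 also: myotubes were challenged with 10 µM simvastatin during compound exposure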
S100A4 MyoIIA: inhibitors of S100A4-myosin IIA peptide binding, primary screen, biochemical, fluorescence polarization, TAMRA-MyoIIA peptide | actives 0.14% (n = 360,000) | Protein S100-A4 (Homo sapiens), P26447 | AID 652163, 2013 | inhibition, % at 10.7 µM;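 active = mean inhibition of at least 70% across replicates, with every replicate also reaching that level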
Target sequence (P26447 whole entry, looked up): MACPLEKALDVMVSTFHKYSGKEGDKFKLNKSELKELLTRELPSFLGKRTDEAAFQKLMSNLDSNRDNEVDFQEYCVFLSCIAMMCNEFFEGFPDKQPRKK
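Material: human S100A4 monomer with TAMRA-labelled myosin IIA peptide; buffer or medium: HEPES pH 7.2 with CaCl2, KCl, NaCl, DTT, Triton; compound dosing: one concentration per compound; schedule: 5 min incubation before reading; benchmarks: neutral control DMSO, positive control TFP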
CDK5 inh: inhibitors of human CDK5/p35 kinase, primary screen, biochemical, single concentration. Cyclin-dependent kinase 5 (Homo sapiens) + Cyclin-dependent kinase 5 activator 1 (Homo …. Recombinant CDK5/p35, ADP-Glo luminescence, 60 min. inhibition, % at 10 µM. actives 0.01% (n = 330,000). AID 488839, 2010;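 active = highest replicate inhibition of at least 50% and at least 75% of replicates reaching 50%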;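 also: plate controls were DMSO neutral control for no effect and GW8510 at 10 µM for full effect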
dFosB activator: activators of delta FosB homodimer, primary screen, biochemical, fluorescence polarization, TAMRA-CDK5 oligo, single point | Protein FosB (Mus musculus), P13346 | actives 0.99% (n = 340,000) | purified delta FosB; percent of positive-control signal above neutral wells | activation, % at 25 µM | AID 493131, 2011;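 active = mean activation above about 17%, with every replicate also reaching it, limit read from the data, passing the limit was not always enough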
Target sequence (P13346 whole entry, looked up): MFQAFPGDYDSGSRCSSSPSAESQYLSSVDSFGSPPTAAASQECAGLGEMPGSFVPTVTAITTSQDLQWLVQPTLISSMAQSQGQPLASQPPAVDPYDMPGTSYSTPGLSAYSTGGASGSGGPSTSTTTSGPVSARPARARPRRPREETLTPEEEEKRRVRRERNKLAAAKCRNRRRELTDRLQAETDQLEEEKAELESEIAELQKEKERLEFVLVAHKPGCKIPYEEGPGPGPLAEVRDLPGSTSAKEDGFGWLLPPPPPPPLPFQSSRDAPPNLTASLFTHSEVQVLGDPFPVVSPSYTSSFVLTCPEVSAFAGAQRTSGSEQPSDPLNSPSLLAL
* = called active by the depositor. A selection: hits, their analogues and other compounds. The true share with any hit is near 2%.

For CNc1oc(-c2cccs2)nc1S(=O)(=O)c1ccccc1 the results were CAL PDZ FP-1 -2, CAL PDZ FP-2 -1, S100A4 MyoIIA -9, CDK5 inh -1 and dFosB activator -5.
CC(C(=O)O)(C1CCCCC1)C1(O)CCCCC1 (stereo unspecified) was read as Statin myotox sup -1 and S100A4 MyoIIA -1.
For Cc1oc(-c2cccs2)nc1CS(=O)CC(=O)NCCc1ccccc1 (stereo unspecified) the results were CAL PDZ FP-1 -1, CAL PDZ FP-2 -7, Statin myotox sup 1, S100A4 MyoIIA -6, CDK5 inh 2 and dFosB activator -8.
For COc1ccc(/C=N/NC(=O)c2ccc(CN3C(=O)c4cccc5cccc3c45)cc2)cc1O the results were CAL PDZ FP-1 -1, CAL PDZ FP-2 77*, S100A4 MyoIIA -2, CDK5 inh -1 and dFosB activator -1.
Screening CCCCCn1cnc2c(=S)nc(N)[nH]c21 returned CAL PDZ FP-1 1, CAL PDZ FP-2 -1, Statin myotox sup 16, S100A4 MyoIIA 10, CDK5 inh 3 and dFosB activator -1.
`COc1ccc(NC(=O)c2cc(S(=O)(=O)N3CCCCC3)ccc2C)cc1S(=O)(=O)N1CCOCC1` gave CAL PDZ FP-1 1, CAL PDZ FP-2 -3, Statin myotox sup -20, S100A4 MyoIIA -2, CDK5 inh 0 and dFosB activator -6.
NCC(O)COCCC12CC3CC(CC(C3)C1)C2 (stereo unspecified) was read as CAL PDZ FP-1 -2, CAL PDZ FP-2 39*, Statin myotox sup -15, CDK5 inh -1 and dFosB activator -2.
`FC(F)(F)c1ccccc1NC(=S)N1CCCC1` gave CAL PDZ FP-1 -1, CAL PDZ FP-2 50*, Statin myotox sup 5, S100A4 MyoIIA -6, CDK5 inh -1 and dFosB activator 0.
`O=C(NCC(=O)N1CCN(c2ccccc2F)CC1)c1ccco1` gave CAL PDZ FP-1 -1, CAL PDZ FP-2 71*, Statin myotox sup 6, S100A4 MyoIIA -1, CDK5 inh -4 and dFosB activator -2.
COc1ccc(C2c3[nH]c4ccccc4c3C[C@H]3C(=O)N(C4CCN(Cc5ccccc5)CC4)CC(=O)N23)c(OC)c1 (stereo partly specified) was read as CAL PDZ FP-1 1, CAL PDZ FP-2 6, Statin myotox sup 5, S100A4 MyoIIA -1, CDK5 inh 0 and dFosB activator 21*.
For COc1ccccc1C(=O)NCC(=O)OC(C)C(=O)NC(=O)NC1CCCCC1 (stereo unspecified) the results were CAL PDZ FP-1 0, CAL PDZ FP-2 -2, Statin myotox sup 87*, CDK5 inh 2 and dFosB activator -2.
Screening COc1ccc(CCNC(=O)C2CCN(S(=O)(=O)c3ccc(OC)c(OC)c3)CC2)cc1OC returned CAL PDZ FP-1 -1, CAL PDZ FP-2 -1, Statin myotox sup 2, S100A4 MyoIIA 2, CDK5 inh 1 and dFosB activator -9.
Screening O=C(CCNS(=O)(=O)c1cccc2nsnc12)N1CCN(c2ccccn2)CC1 returned CAL PDZ FP-1 -1, CAL PDZ FP-2 -5, CDK5 inh 0 and dFosB activator 2.
Screening Cc1cccc(NC(=O)CSc2nc(C3CC3)nc3ccccc23)c1 returned CAL PDZ FP-1 -2, CAL PDZ FP-2 -1, Statin myotox sup -2, S100A4 MyoIIA -8, CDK5 inh 0 and dFosB activator 8.
Screening Cc1cc(N2CCN(C)CC2)nc2ccc(NC(=S)N3CCCCCC3)cc12 returned CAL PDZ FP-1 1, CAL PDZ FP-2 -2, Statin myotox sup 6, S100A4 MyoIIA 1, CDK5 inh -1 and dFosB activator 2.
For Cn1nnnc1SCC(=O)Nc1ccc2c(c1)OCCO2 the results were CAL PDZ FP-1 -1, Statin myotox sup 9, S100A4 MyoIIA 9, CDK5 inh 1 and dFosB activator 6.
Screening Cc1cc(C)c2[nH]c(=O)c(CN(CC3CCCO3)C(=O)C3CCCO3)cc2c1 (stereo unspecified) returned CAL PDZ FP-1 1, CAL PDZ FP-2 -2, Statin myotox sup -13, CDK5 inh 0 and dFosB activator -7.
c1ccc2c(c1)SCc1nnc(-c3ccncc3)n1-2 was read as CAL PDZ FP-1 -1, CAL PDZ FP-2 96*, S100A4 MyoIIA 0, CDK5 inh 1 and dFosB activator 3.
For Cc1ccccc1NC(=O)c1onc2c1CCCC2 the results were CAL PDZ FP-1 -1, CAL PDZ FP-2 -3, Statin myotox sup 140*, CDK5 inh 2 and dFosB activator 5.
For Cn1c(Oc2ccccc2NCc2cccc(Br)c2)cc(=O)n(C)c1=O the results were CAL PDZ FP-1 -1, CAL PDZ FP-2 79*, Statin myotox sup 31, CDK5 inh 0 and dFosB activator -2.
`Cc1nc(NCc2ccco2)c2cn[nH]c2n1` gave CAL PDZ FP-1 0, CAL PDZ FP-2 -7, Statin myotox sup 95*, S100A4 MyoIIA -2, CDK5 inh 1 and dFosB activator -1.
O=C(Nc1ccccc1F)N[C@H]1CC[C@@H](CCNC(=O)C2CCCCC2)O[C@@H]1CO was read as Statin myotox sup -7 and S100A4 MyoIIA 17.
For NS(=O)(=O)c1cccc(NC(=O)COC(=O)CCC2CCCC2)c1 the results were CAL PDZ FP-1 0, CAL PDZ FP-2 85*, Statin myotox sup 1, S100A4 MyoIIA 0, CDK5 inh -1 and dFosB activator 0.
`COc1ccc(NC(=O)N(C)C[C@H]2Oc3ccc(NS(=O)(=O)c4ccc(OC)cc4)cc3C(=O)N([C@@H](C)CO)C[C@H]2C)cc1` gave Statin myotox sup 73* and S100A4 MyoIIA 9.
COc1ccc(Cl)cc1CNCCCSc1ncccn1 was read as CAL PDZ FP-1 0, CAL PDZ FP-2 -1, Statin myotox sup -14, S100A4 MyoIIA -13, CDK5 inh -1 and dFosB activator -3.
`CCOC(=O)N1CCN(C(=O)c2ccc3c(=O)n(-c4ccc(OC)cc4)c(=S)[nH]c3c2)CC1` gave CAL PDZ FP-1 0, Statin myotox sup 3, CDK5 inh 1 and dFosB activator 1.
COc1ccc(/C=C(\C#N)c2cc(OC)c(OC)cc2[N+](=O)[O-])cc1 was read as CAL PDZ FP-1 -3, CAL PDZ FP-2 0, Statin myotox sup -34, S100A4 MyoIIA -6, CDK5 inh -3 and dFosB activator -1.

High-throughput results from PubChem BioAssay.
